In data set [1] the test system is Brucella suis. The experiment in a line: Antibacterial activity against Brucella suis 1330 in minimal medium at 100 uM after 96 hrs. Format: functional, organism-based.
Data set [2] relates to Brucella suis. The experiment in a line: Inhibition of intracellular replication of Brucella suis 1330 in human THP1 cells assessed as reduction in number of viable intracellular bacteria at 25 uM treated 90 mins postinfection measured 24 hrs postinfection relative to control. Format: functional, organism-based. The following applies: THP-1.
The subject of data set [3] is Brucella suis. The experiment in a line: Antibacterial activity against Brucella suis 1330 assessed as reduction in bacterial growth in minimal medium after 96 hrs relative to control. Type of data set: functional.
For data set [4], the system named is THP-1. The experiment in a line: Toxicity against human THP1 cells at 25 uM after 48 hrs by trypan blue exclusion method. The following applies: thp-1, 48 h. Format: cell-based. Put shortly: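 Infected THP1 macrophage-like cells are stained with trypan blue at 48 h postinfection, at the drug concentrations used in the intracellular assay.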
The subject of data set [5] is Brucella suis. The experiment in a line: Antibacterial activity against Brucella suis 1330 assessed as reduction in bacterial intramacrophagic multiplication in human THP1 cells at 25 uM treated 90 mins postinfection measured 24 hrs postinfection relative to control. Type of data set: functional, THP-1.
The test system of data set [6] is Brucella suis. The experiment in a line: Antibacterial activity against Brucella suis 1330 in minimal medium after 96 hrs. Format: functional, organism-based.
Data set [7] concerns the target T1, Histidinol dehydrogenase (Brucella suis biovar 1 (strain 1330), UniProt Q8G2R2).
T1 sequence (Q8G2R2 whole entry): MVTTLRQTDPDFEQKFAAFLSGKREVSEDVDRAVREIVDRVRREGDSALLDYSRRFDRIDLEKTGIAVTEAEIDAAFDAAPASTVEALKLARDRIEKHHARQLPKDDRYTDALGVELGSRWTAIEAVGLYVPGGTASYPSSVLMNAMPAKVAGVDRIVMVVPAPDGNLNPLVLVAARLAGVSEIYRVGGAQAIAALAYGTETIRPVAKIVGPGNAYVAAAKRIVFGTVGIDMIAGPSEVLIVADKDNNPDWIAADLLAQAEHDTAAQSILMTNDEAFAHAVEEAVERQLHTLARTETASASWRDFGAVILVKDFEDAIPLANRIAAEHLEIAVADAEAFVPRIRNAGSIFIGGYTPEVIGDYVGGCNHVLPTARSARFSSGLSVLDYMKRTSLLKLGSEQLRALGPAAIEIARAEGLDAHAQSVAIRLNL
The experiment in a line: Inhibition of Brucella suis histidinol dehydrogenase.

Data set [8] deals with Brucella suis. The experiment in a line: Growth inhibition of Brucella suis 1330 in minimal medium devoid of 1 mM histidine at 100 uM after 96 hrs. Format: functional, organism-based.
Data set [9] has as its system Brucella suis. The experiment in a line: Growth inhibition of Brucella suis 1330 in minimal medium containing 1 mM histidine at 100 uM after 96 hrs. Type of data set: functional, organism-based.

From ChEMBL document CHEMBL1153840, “Targeting of the Brucella suis virulence factor histidinol dehydrogenase by histidinol analogues results in inhibition of intramacrophagic multiplication of the pathogen” (Antimicrob Agents Chemother, 2007) come the findings set out here.

Calls of active or inactive are those of the source. The rule behind the calls is not given here.

In the case of `Cl.Cl.N[C@@H](Cc1c[nH]cn1)C(=O)Cc1ccc(Br)cc1`, the inhibition entry in data set [1] was “Active”. Besides, the result in data set [2] was Active. Moreover, the results for the “fold change (FC)” value in [3] and in data set [5] were 12 and 50, respectively. For the same molecule, in data set [4], the Activity result is “Non-toxic”. The inhibition entry in [6] was “Dose-dependent effect”.

As for `Cl.Cl.N[C@@H](Cc1c[nH]cn1)C(=O)Cc1c(F)c(F)c(F)c(F)c1F`, in data set [3], the “fold change (FC)” value came out at 12. The IC50 (in general, the concentration at which inhibition is half-maximal) in data set [7] was found to be 6 nM.

With `Cl.Cl.N[C@@H](Cc1c[nH]cn1)C(=O)Cc1ccc(Cl)c(Cl)c1`, the “fold change (FC)” value in [3] came out at 12. For the same molecule, the IC50 in [7] was found to be 6 nM.

In the case of `Cl.Cl.N[C@@H](Cc1c[nH]cn1)C(=O)Cc1ccc(-c2ccccc2)cc1`, the inhibition entry in data set [1] was “Active”. In addition, the result in data set [8] and in [2] was Active. Besides, the result in data set [9] was inactive. In addition, the “fold change (FC)” value in [3] is 12; in [5], 50. In data set [7], this molecule registered an IC50 of 6 nM. Besides, in [4], the Activity entry is “Non-toxic”. Besides, the inhibition result in [6] was “Dose-dependent effect”.

As for `Cl.Cl.N[C@@H](Cc1c[nH]cn1)C(=O)Cc1ccc(F)cc1F`, the “fold change (FC)” value in [3] is reported as 12. For the same molecule, the IC50 in [7] came out at 6 nM.

Consider `Cl.Cl.N[C@@H](Cc1c[nH]cn1)C(=O)Cc1cccc2ccccc12`, for which the “fold change (FC)” value in data set [3] worked out at 12. This molecule returned an IC50 in data set [7] of 6 nM.

As for `Cl.Cl.N[C@@H](Cc1c[nH]cn1)C(=O)Cc1ccc2ccccc2c1`, the inhibition entry in [1] is “Active”. The outcome in data set [2] was Active. In addition, the “fold change (FC)” value is on record as 12 in data set [3] and 50 in [5]. Besides, in data set [7], the IC50 came to 6 nM. In addition, in [4], the Activity result is given as “Non-toxic”. Also, the inhibition entry in data set [6] is “Dose-dependent effect”.

Take `Cl.Cl.N[C@@H](Cc1c[nH]cn1)C(=O)Cc1ccc(Cl)cc1`: the inhibition entry in data set [1] was “Active”. In addition, in data set [2], the result was Active. The “fold change (FC)” value in data set [3] stood at 12; in [5], 50. In data set [7], this molecule had an IC50 of 6 nM. Also, the Activity entry in data set [4] is recorded as “Non-toxic”. The inhibition result in data set [6] is “Dose-dependent effect”.

For the molecule `Cc1ccc(CC(=O)[C@@H](N)Cc2c[nH]cn2)cc1.Cl.Cl`, the “fold change (FC)” value in [3] came out at 12. This molecule displayed an IC50 in data set [7] of 6 nM.

Regarding `Cl.Cl.N[C@@H](Cc1c[nH]cn1)C(=O)Cc1ccc(F)cc1`, the inhibition result in data set [1] is “Active”. Moreover, the “fold change (FC)” value in data set [3] stood at 12. The same molecule registered an IC50 in [7] of 6 nM.

As for `COc1ccc(CC(=O)[C@@H](N)Cc2c[nH]cn2)cc1.Cl.Cl`, the “fold change (FC)” value in data set [3] came to 12. This molecule returned a half-inhibitory concentration (IC50) in data set [7] of 6 nM.

Regarding `Cl.Cl.N[C@@H](Cc1c[nH]cn1)C(=O)Cc1ccc2c(c1)OCO2`, the “fold change (FC)” value in data set [3] came to 12. The IC50 in data set [7] turned out to be 6 nM.

As for `Cl.Cl.N[C@@H](Cc1c[nH]cn1)C(=O)Cc1ccccc1`, in [3], the “fold change (FC)” value was determined as 12. In [7], this molecule displayed an IC50 of 6 nM.

For `Cl.Cl.N[C@@H](Cc1c[nH]cn1)C(=O)Cc1ccc(Oc2ccccc2)cc1`, the “fold change (FC)” value in data set [3] was found to be 12. This molecule came in with an IC50 in [7] of 6 nM.

For `Cl.Cl.N[C@@H](Cc1c[nH]cn1)C(=O)Cc1ccc(OCc2ccccc2)cc1`, in [2], the outcome was Active. Besides, the “fold change (FC)” value in [3] was found to be 12.
